84 variants from the RNAGym collection of RNA variant scans (doi:10.1038/s41586-018-0170-7) can be followed below.

B1: tRNA (parent)
chain: GUUCCGUUGGCGUAAUGGUAACGCGUCUCCCUCCUAAGGAGAAGACUGCGGGUUCGAGUCCCGUACGGAACG

This series covers variants of B1. The series is described as follows: yeast fitness, log relative to wild type (ln ratio); higher = fitter; tRNA-Arg(CCU), competitive growth, 37 C, 1 M NaCl. The gist of the method: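 Two independent transformations put a combinatorial tRNA-Arg(CCU) variant library on a HIS3 centromeric plasmid into BY4742 lacking the chromosomal gene. Pools were grown in SC-HIS at 30 °C for 4 generations, then in SC-HIS 1M NaCl at 37 °C for ~6.5 generations (~26.5 h), with three outputs taken per input. Fitness compares a genotype's generations with the wild type's as a natural log ratio. Those generations are OD-scaled log2 output/input frequencies, inverse-variance weighted across replicates, from 125 bp paired-end Illumina counts.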
Regarding U2C G6U A69G A70U C71U, the “yeast fitness (ln)” value is -0.231.
For the variant U2C G6U C46U C66U A69G A70G C71U, the “yeast fitness (ln)” value was -0.1.
Turning to U2C G6U C66U A69G A70U C71U, the “yeast fitness (ln)” value was -0.468.
U2G C27U A43C C46U A69G A70U: the “yeast fitness (ln)” value was -0.0275.
In the case of U2G C27U A43C C46U A69G A70G, the “yeast fitness (ln)” value is -0.114.
The result for U2C G6U C27U A43C C66U A69G C71U reads -0.522; that for U2G C27U A43C A69G C71U, -0.318; that for U2G A43C C46U C66A A69G A70G C71U, -0.21.
Take U2G A69G C71U: the “yeast fitness (ln)” value is -0.101.
Then U2G C27U A43C A69G A70G C71U, with -0.204; and U2G C27U A43C C46U C66U A69G C71U, with -0.394; and U2C G6U C66A A70U C71U, with -0.105.
Then U2G C27U A43C C66U A69G A70U C71U, with -0.42.
With U2C G6U C27U A43C C66A A70G, the “yeast fitness (ln)” value is -0.0266.
U2C G6U C27U A43C C66A A70U: the “yeast fitness (ln)” value is -0.167.
The result for U2G C27U A43C C46U C66U reads -0.146; that for U2G C27U A43C C46U C66A, -0.124; that for U2G C27U A43C C46U C66A A69G C71U, -0.34.
For U2G C27U A43C, the “yeast fitness (ln)” value is -0.0611.
Turning to U2C G6U A70G C71U, the “yeast fitness (ln)” value is -0.0899.
Regarding U2C G6U C66A A69G A70U C71U, the “yeast fitness (ln)” value was -0.487.
As to U2G A43C C66U C71U, the “yeast fitness (ln)” value was -0.343.
In the case of U2C G6U C27U A43C C46U C66U A70U, the “yeast fitness (ln)” value was -0.173.
As for U2C G6U C27U A43C C46U C66U A70G, the “yeast fitness (ln)” value is -0.304.
Regarding U2G A43C C46U A69G C71U, the “yeast fitness (ln)” value was -0.107.
With U2C G6U C27U A69G C71U, the “yeast fitness (ln)” value was -0.22.
For U2C G6U C27U A43C C46U A69G A70U C71U, the “yeast fitness (ln)” value is -0.309.
For the variant U2C G6U C27U A43C C66A, the “yeast fitness (ln)” value is -0.104.
Then U2C G6U C27U A43C C66U, with -0.0999.
As to U2C G6U C66U C71U, the “yeast fitness (ln)” value was -0.139.
Then U2G C27U A43C C46U C66A A70G C71U, with -0.162; and U2C G6U C27U C66A A70U, with -0.16.
In the case of U2C G6U C27U C66A A70G, the “yeast fitness (ln)” value is -0.0277.
Then U2C G6U C27U A43C C66U C71U, with -0.338.
With U2G A43C C46U A70U C71U, the “yeast fitness (ln)” value is -0.0246.
The result for U2C G6U C66U A69G C71U reads -0.176.
U2C G6U C27U A43C C46U C66A C71U: the “yeast fitness (ln)” value was -0.17.
Turning to U2C G6U C27U A43C A69G A70G C71U, the “yeast fitness (ln)” value was -0.281.
U2G C27U A43C C46U: the “yeast fitness (ln)” value was -0.0622.
For U2C G6U C46U C66A A70U C71U, the “yeast fitness (ln)” value is -0.121.
Regarding U2C G6U A69G A70G, the “yeast fitness (ln)” value was -0.133.
U2C G6U A69G A70U: the “yeast fitness (ln)” value was -0.117.
Consider U2C G6U C27U A43C C66U A69G A70G C71U, for which the “yeast fitness (ln)” value was -0.347.
The result for U2C G6U C66U A69G A70G reads -0.103; that for U2C G6U C66U A69G A70U, -0.179.
Consider U2G C27U A43C C46U C66A A69G A70G, for which the “yeast fitness (ln)” value is -0.21.
Regarding U2G C27U A43C C46U C66A A69G A70U, the “yeast fitness (ln)” value is -0.175.
For U2G A43C C46U C66A C71U, the “yeast fitness (ln)” value was -0.148.
Regarding U2G A43C C66A A70G C71U, the “yeast fitness (ln)” value is -0.237.
Take U2C G6U C46U C66A A69G A70G C71U: the “yeast fitness (ln)” value is -0.0159.
Take U2C G6U C46U C66U A69G C71U: the “yeast fitness (ln)” value is -0.221.
As to U2C G6U C66A A70G, the “yeast fitness (ln)” value is -0.0114.
On to U2C G6U C66A A70U, for which the “yeast fitness (ln)” value is 0.0021.
Regarding U2C G6U C46U A69G A70G, the “yeast fitness (ln)” value was -0.0922.
As for U2C G6U C46U A69G A70U, the “yeast fitness (ln)” value was -0.086.
Regarding U2C G6U C27U A43C C66A C71U, the “yeast fitness (ln)” value was -0.176.
As to U2C G6U C46U C71U, the “yeast fitness (ln)” value is -0.0792.
Take U2C G6U C27U C46U C66U A69G A70G C71U: the “yeast fitness (ln)” value was -0.493.
With U2G C27U A43C C46U C66U A69G A70G C71U, the “yeast fitness (ln)” value is -0.249.
With U2G C27U A43C C66A A69G A70U C71U, the “yeast fitness (ln)” value was -0.477.
The result for U2C G6U C27U C46U A69G A70G C71U reads -0.244; that for U2C G6U C27U C46U C66A C71U, -0.0782.
Consider U2C G6U C27U A43C, for which the “yeast fitness (ln)” value was -0.0819.
As for U2C G6U C27U A43C C46U A70U C71U, the “yeast fitness (ln)” value was -0.182.
Regarding U2C G6U C27U C46U C71U, the “yeast fitness (ln)” value was -0.235.
Turning to U2C G6U C27U C66U A70U, the “yeast fitness (ln)” value is -0.194.
Turning to U2C G6U C27U C66U A70G, the “yeast fitness (ln)” value was -0.215.
Then U2C G6U C46U C66U A69G A70U C71U, with -0.282.
As to U2C G6U C46U, the “yeast fitness (ln)” value is -0.0289.
In the case of U2C G6U C27U C46U C66U A69G C71U, the “yeast fitness (ln)” value is -0.397.
Consider U2G C27U A43C C46U C66U A70G, for which the “yeast fitness (ln)” value is -0.161.
U2G C27U A43C C46U C66U A70U: the “yeast fitness (ln)” value was -0.271.
On to U2C G6U C27U C46U, for which the “yeast fitness (ln)” value is -0.0552.
In the case of U2G A43C C66U A70G, the “yeast fitness (ln)” value was -0.156.
As for U2G A43C C66U A70U, the “yeast fitness (ln)” value was -0.268.
Consider U2G C27U A43C C46U C66A A69G A70U C71U, for which the “yeast fitness (ln)” value was -0.498.
Then U2C G6U C46U A70G, with -0.0195; and U2C G6U C46U A70U, with -0.0445; and U2C G6U C27U A43C C71U, with -0.23.
With U2G C27U A43C C46U C66A A70U C71U, the “yeast fitness (ln)” value was -0.262.
With U2C G6U C66U A70G, the “yeast fitness (ln)” value is -0.0259.
As to U2C G6U C66U A70U, the “yeast fitness (ln)” value was -0.0735.
Turning to U2C G6U C27U C66A A70G C71U, the “yeast fitness (ln)” value is -0.0263.
Regarding U2C G6U C27U A70G, the “yeast fitness (ln)” value was -0.185.
